ChEMBL document CHEMBL1649231, “In vitro activities of panduratin A against clinical Staphylococcus strains” (2009)
In brackets after ≈: the same amount, converted by molar mass.

Experiments:
Assay type in all cases: functional
[1] = test system: Staphylococcus hominis; assay: Antimicrobial activity against methicillin-susceptible coagulase-negative Staphylococcus hominis assessed as resistant isolates after 24 hrs by broth microdilution method
[2] = test system: Staphylococcus epidermidis; assay: Antimicrobial activity against methicillin-resistant coagulase-negative Staphylococcus epidermidis assessed as intermediate resistant isolates after 24 hrs by broth microdilution method
[3] = test system: Staphylococcus haemolyticus; assay: Antimicrobial activity against methicillin-susceptible coagulase-negative Staphylococcus haemolyticus after 24 hrs by broth microdilution method
In short: (§1)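 Clinical isolates came from blood, body fluids, genital secretions, pus or sputum, identified conventionally or by Vitek. MICs were run by CLSI M7-A6 broth microdilution in Mueller-Hinton broth with 5 × 10^5 CFU/ml inoculum. Agents were twofold serially diluted, starting from 10% DMSO. Drug-free and uninoculated controls were included. Plates were incubated aerobically at 37°C for 24 h; MIC is the lowest concentration giving no visible growth.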

[4] = test system: Staphylococcus haemolyticus; assay: Antimicrobial activity against methicillin-susceptible coagulase-negative Staphylococcus haemolyticus assessed as resistant isolates after 24 hrs by broth microdilution method
[5] = test system: Mammaliicoccus sciuri; assay: Antimicrobial activity against methicillin-susceptible coagulase-negative Staphylococcus sciuri after 24 hrs by broth microdilution method; in short: as §1
[6] = test system: Staphylococcus simulans; assay: Antimicrobial activity against methicillin-resistant coagulase-negative Staphylococcus simulans after 24 hrs by broth microdilution method; in short: as §1
[7] = test system: Mammaliicoccus sciuri; assay: Antimicrobial activity against methicillin-susceptible coagulase-negative Staphylococcus sciuri assessed as susceptible isolates after 24 hrs by broth microdilution method
In short: (§2)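 Clinical isolates from blood, body fluids, pus, sputum or genital secretions, identified conventionally or by Vitek, were tested alongside ATCC 29213 and ATCC 12228 controls. CLSI M7-A6 broth microdilution in Mueller-Hinton broth used twofold dilutions from a 10% DMSO solution and 5 × 10^5 CFU/ml inoculum. Drug-free and uninoculated wells served as controls; incubation was aerobic at 37°C for 24 h. MIC was the lowest concentration with no visible growth.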

[8] = test system: Mammaliicoccus sciuri; assay: Bactericidal activity against methicillin-susceptible coagulase-negative Staphylococcus sciuri after 24 hrs by plate counting method; details: for MBC: Mammaliicoccus sciuri, 24 h
In short: (§3)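 Clinical staphylococcal isolates from patient body fluids, blood, genital secretions, pus or sputum; species by conventional methods or Vitek. Twofold dilutions in Mueller-Hinton broth, inoculum 5 × 10^5 CFU/ml, 37°C aerobic 24 h (CLSI M7-A6 microdilution). About 100 μl from each well without visible growth spread on MHA; 37°C 24 h. MBC = lowest concentration giving no growth on agar.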

[9] = test system: Staphylococcus haemolyticus; assay: Bactericidal activity against methicillin-resistant coagulase-negative Staphylococcus haemolyticus after 24 hrs by plate counting method; details: for MBC: Staphylococcus haemolyticus, 24 h
[10] = test system: Staphylococcus simulans; assay: Antimicrobial activity against methicillin-resistant coagulase-negative Staphylococcus simulans assessed as susceptible isolates after 24 hrs by broth microdilution method
[11] = test system: Staphylococcus epidermidis; assay: Antimicrobial activity against methicillin-susceptible coagulase-negative Staphylococcus epidermidis assessed as resistant isolates after 24 hrs by broth microdilution method
[12] = test system: Staphylococcus simulans; assay: Antimicrobial activity against methicillin-susceptible coagulase-negative Staphylococcus simulans after 24 hrs by broth microdilution method; in short: as §1
[13] = test system: Staphylococcus epidermidis; assay: Antimicrobial activity against methicillin-susceptible coagulase-negative Staphylococcus epidermidis assessed as susceptible isolates after 24 hrs by broth microdilution method
[14] = test system: Staphylococcus haemolyticus; assay: Antimicrobial activity against methicillin-resistant coagulase-negative Staphylococcus haemolyticus assessed as susceptible isolates after 24 hrs by broth microdilution method
[15] = test system: Staphylococcus simulans; assay: Antimicrobial activity against methicillin-susceptible coagulase-negative Staphylococcus simulans assessed as susceptible isolates after 24 hrs by broth microdilution method; in short: as §2
[16] = test system: Staphylococcus aureus; assay: Bactericidal activity against methicillin-resistant Staphylococcus aureus after 24 hrs by plate counting method; details: for MBC: Staphylococcus aureus, 24 h
[17] = test system: Staphylococcus aureus; assay: Antimicrobial activity against methicillin-susceptible Staphylococcus aureus after 24 hrs by broth microdilution method; in short: as §1
[18] = test system: Mammaliicoccus sciuri; assay: Antimicrobial activity against methicillin-resistant coagulase-negative Staphylococcus sciuri after 24 hrs by broth microdilution method; in short: as §1
[19] = test system: Staphylococcus simulans; assay: Bactericidal activity against methicillin-resistant coagulase-negative Staphylococcus simulans after 24 hrs by plate counting method; details: for MBC: Staphylococcus simulans, 24 h; in short: as §3
[20] = test system: Staphylococcus haemolyticus; assay: Bactericidal activity against methicillin-susceptible coagulase-negative Staphylococcus haemolyticus after 24 hrs by plate counting method; details: for MBC: Staphylococcus haemolyticus, 24 h; in short: as §3
[21] = test system: Staphylococcus hominis; assay: Antimicrobial activity against methicillin-susceptible coagulase-negative Staphylococcus hominis assessed as intermediate resistant isolates after 24 hrs by broth microdilution method; details: pooled result: one value given for 5 cell lines, strains, targets or settings
[22] = test system: Staphylococcus simulans; assay: Antimicrobial activity against methicillin-resistant coagulase-negative Staphylococcus simulans assessed as intermediate resistant isolates after 24 hrs by broth microdilution method
[23] = test system: Staphylococcus hominis; assay: Antimicrobial activity against methicillin-resistant coagulase-negative Staphylococcus hominis assessed as susceptible isolates after 24 hrs by broth microdilution method
[24] = test system: Mammaliicoccus sciuri; assay: Antimicrobial activity against methicillin-susceptible coagulase-negative Staphylococcus sciuri assessed as resistant isolates after 24 hrs by broth microdilution method
[25] = test system: Staphylococcus epidermidis; assay: Bactericidal activity against methicillin-susceptible coagulase-negative Staphylococcus epidermidis after 24 hrs by plate counting method; details: for MBC: Staphylococcus epidermidis, 24 h; in short: as §3
[26] = test system: Mammaliicoccus sciuri; assay: Bactericidal activity against methicillin-resistant coagulase-negative Staphylococcus sciuri after 24 hrs by plate counting method; details: for MBC: Mammaliicoccus sciuri, 24 h; in short: as §3
[27] = test system: Staphylococcus epidermidis; assay: Antimicrobial activity against methicillin-resistant coagulase-negative Staphylococcus epidermidis after 24 hrs by broth microdilution method; in short: as §1
[28] = test system: Staphylococcus haemolyticus; assay: Antimicrobial activity against methicillin-susceptible coagulase-negative Staphylococcus haemolyticus assessed as susceptible isolates after 24 hrs by broth microdilution method
[29] = test system: Staphylococcus simulans; assay: Antimicrobial activity against methicillin-susceptible coagulase-negative Staphylococcus simulans assessed as resistant isolates after 24 hrs by broth microdilution method
[30] = test system: Staphylococcus hominis; assay: Antimicrobial activity against methicillin-resistant coagulase-negative Staphylococcus hominis assessed as resistant isolates after 24 hrs by broth microdilution method
[31] = test system: Staphylococcus hominis; assay: Bactericidal activity against methicillin-susceptible coagulase-negative Staphylococcus hominis after 24 hrs by plate counting method; details: for MBC: Staphylococcus hominis, 24 h; in short: as §3
[32] = test system: Staphylococcus aureus; assay: Antimicrobial activity against methicillin-resistant Staphylococcus aureus assessed as resistant isolates after 24 hrs by broth microdilution method
[33] = test system: Mammaliicoccus sciuri; assay: Antimicrobial activity against methicillin-resistant coagulase-negative Staphylococcus sciuri assessed as intermediate resistant isolates after 24 hrs by broth microdilution method
[34] = test system: Staphylococcus epidermidis; assay: Bactericidal activity against methicillin-resistant coagulase-negative Staphylococcus epidermidis after 24 hrs by plate counting method; details: for MBC: Staphylococcus epidermidis, 24 h
[35] = test system: Staphylococcus simulans; assay: Antimicrobial activity against methicillin-resistant coagulase-negative Staphylococcus simulans assessed as resistant isolates after 24 hrs by broth microdilution method
[36] = test system: Staphylococcus aureus; assay: Antimicrobial activity against methicillin-susceptible Staphylococcus aureus assessed as resistant isolates after 24 hrs by broth microdilution method

Compound `C[C@H]1COc2c(N3CCN(C)CC3)c(F)cc3c(=O)c(C(=O)O)cn1c23.C[C@H]1COc2c(N3CCN(C)CC3)c(F)cc3c(=O)c(C(=O)O)cn1c23.O` [LEVOFLOXACIN] has an Activity [1] of 4%, an Activity [2] of 15% and an MIC [3] of 0.25 µg/mL. It also gave an MIC50 [3] of 0.25 µg/mL, an MIC90 [3] of 0.5 µg/mL and an Activity [4] of 4%. It also gave an MIC [5] of 0.25 µg/mL, an MIC50 [5] of 0.25 µg/mL and an MIC90 [5] of 0.5 µg/mL. For the same compound, the MIC [6] was 0.25 µg/mL, the MIC50 [6] was 0.25 µg/mL and the MIC90 [6] was 4 µg/mL. It also gave an Activity [7] of 96%, an MBC50 [8] of 1 µg/mL and an MBC90 [8] of 4 µg/mL. The MBC [8] was 0.5 µg/mL, the MBC50 [9] was 4 µg/mL and the MBC90 [9] was 16 µg/mL. The MBC [9] was 0.5 µg/mL, the Activity [10] was 15% and the Activity [11] was 4%. It also gave an MIC [12] of 0.25 µg/mL, an MIC50 [12] of 0.25 µg/mL and an MIC90 [12] of 0.5 µg/mL. The Activity [13] was 96%, the Activity [14] was 26% and the Activity [15] was 96%. It also gave an MBC50 [16] of 16 µg/mL, an MBC90 [16] of 512 µg/mL and an MBC [16] of 0.5 µg/mL. It also gave an MIC [17] of 0.125 µg/mL, an MIC50 [17] of 0.125 µg/mL and an MIC90 [17] of 8 µg/mL. The MIC [18] was 0.25 µg/mL, the MIC50 [18] was 0.25 µg/mL and the MIC90 [18] was 4 µg/mL. For the same compound, the MBC50 [19] was 4 µg/mL, the MBC90 [19] was 16 µg/mL and the MBC [19] was 0.5 µg/mL. It also gave an MBC50 [20] of 1 µg/mL, an MBC90 [20] of 4 µg/mL and an MBC [20] of 0.5 µg/mL. The Activity [21] was 0%, the Activity [22] was 15% and the Activity [23] was 26%. It also gave an Activity [24] of 4%, an MBC50 [25] of 1 µg/mL and an MBC90 [25] of 4 µg/mL. For the same compound, the MBC [25] was 0.5 µg/mL, the MBC50 [26] was 4 µg/mL and the MBC90 [26] was 16 µg/mL. For the same compound, the MBC [26] was 0.5 µg/mL, the MIC [27] was 0.25 µg/mL and the MIC50 [27] was 0.25 µg/mL. For the same compound, the MIC90 [27] was 4 µg/mL, the Activity [28] was 96% and the Activity [29] was 4%. For the same compound, the Activity [30] was 59%, the MBC50 [31] was 1 µg/mL and the MBC90 [31] was 4 µg/mL. It also gave an MBC [31] of 0.5 µg/mL, an Activity [32] of 82% and an Activity [33] of 15%. For the same compound, the MBC50 [34] was 4 µg/mL, the MBC90 [34] was 16 µg/mL and the MBC [34] was 0.5 µg/mL. For the same compound, the Activity [35] was 59% and the Activity [36] was 15%.

`CN(C)[C@@H]1C(O)=C(C(N)=O)C(=O)[C@@]2(O)C(O)=C3C(=O)c4c(O)cccc4[C@@](C)(O)[C@H]3C[C@@H]12` [TETRACYCLINE] was tested, and the Activity [1] was 12%, the Activity [2] was 7% and the MIC [3] was 0.5 µg/mL (≈ 1.13 µM). For the same compound, the MIC50 [3] was 0.5 µg/mL (≈ 1.13 µM), the MIC90 [3] was 32 µg/mL (≈ 72 µM) and the Activity [4] was 12%. The MIC [5] was 0.5 µg/mL (≈ 1.13 µM), the MIC50 [5] was 0.5 µg/mL (≈ 1.13 µM) and the MIC90 [5] was 32 µg/mL (≈ 72 µM). For the same compound, the MIC50 [6] was 1 µg/mL (≈ 2.25 µM), the MIC90 [6] was 64 µg/mL (≈ 144 µM) and the Activity [7] was 69%. For the same compound, the MBC50 [8] was 8 µg/mL (≈ 18 µM), the MBC90 [8] was 128 µg/mL (≈ 288 µM) and the MBC [8] was 1 µg/mL (≈ 2.25 µM). It also gave an MBC50 [9] of 4 µg/mL (≈ 9 µM), an MBC [9] of 0.5 µg/mL (≈ 1.13 µM) and an Activity [10] of 7%. For the same compound, the Activity [11] was 12%, the MIC [12] was 0.5 µg/mL (≈ 1.13 µM) and the MIC50 [12] was 0.5 µg/mL (≈ 1.13 µM). The MIC90 [12] was 32 µg/mL (≈ 72 µM), the Activity [13] was 69% and the Activity [14] was 18%. It also gave an Activity [15] of 69%, an MBC50 [16] of 64 µg/mL (≈ 144 µM) and an MBC90 [16] of 512 µg/mL (≈ 1150 µM). The MBC [16] was 2 µg/mL (≈ 4.5 µM), the MIC50 [17] was 4 µg/mL (≈ 9 µM) and the MIC90 [17] was 8 µg/mL (≈ 18 µM). For the same compound, the MIC50 [18] was 1 µg/mL (≈ 2.25 µM), the MIC90 [18] was 64 µg/mL (≈ 144 µM) and the MBC50 [19] was 4 µg/mL (≈ 9 µM). For the same compound, the MBC [19] was 0.5 µg/mL (≈ 1.13 µM), the MBC50 [20] was 8 µg/mL (≈ 18 µM) and the MBC90 [20] was 128 µg/mL (≈ 288 µM). The MBC [20] was 1 µg/mL (≈ 2.25 µM), the Activity [21] was 19% and the Activity [22] was 7%. It also gave an Activity [23] of 18%, an Activity [24] of 12% and an MBC50 [25] of 8 µg/mL (≈ 18 µM). It also gave an MBC90 [25] of 128 µg/mL (≈ 288 µM), an MBC [25] of 1 µg/mL (≈ 2.25 µM) and an MBC50 [26] of 4 µg/mL (≈ 9 µM). The MBC [26] was 0.5 µg/mL (≈ 1.13 µM), the MIC50 [27] was 1 µg/mL (≈ 2.25 µM) and the MIC90 [27] was 64 µg/mL (≈ 144 µM). For the same compound, the Activity [28] was 69%, the Activity [29] was 4% and the Activity [30] was 75%. For the same compound, the MBC50 [31] was 8 µg/mL (≈ 18 µM), the MBC90 [31] was 128 µg/mL (≈ 288 µM) and the MBC [31] was 1 µg/mL (≈ 2.25 µM). It also gave an Activity [33] of 7%, an MBC50 [34] of 4 µg/mL (≈ 9 µM) and an MBC [34] of 0.5 µg/mL (≈ 1.13 µM). For the same compound, the Activity [35] was 75% and the Activity [36] was 11%.
